{"data": "Published values from different studies", "target": "Dual specificity tyrosine-phosphorylation-regulated kinase 1B (DYRK1B, Homo sapiens, UniProt Q9Y463)", "note": "Lines come from different studies, so protocols differ."}
{"Compound": "O=C(O)c1ccc2c(c1)nc(NCc1ccccc1)c1ccncc12", "assay": "enzyme activity, inhibitor, radiometric", "setting": "1 µM", "measurement": "remaining activity", "result": "112%"}
{"Compound": "CCCS(=O)(=O)Nc1ccc(F)c(C(=O)c2c[nH]c3ncc(-c4ccc(Cl)cc4)cc23)c1F", "assay": "enzyme activity, inhibitor", "setting": "1 µM", "measurement": "inhibition", "result": "< 20%"}
{"Compound": "COc1cccc(CCNc2nc3cc(C(=O)O)ccc3c3cnccc23)c1", "assay": "enzyme activity, inhibitor, radiometric", "setting": "1 µM", "measurement": "remaining activity", "result": "123%"}
{"Compound": "CC(=O)N1CCC(c2ccc(C(=O)NC(=N)N)cc2C(F)(F)F)CC1", "assay": "cell-free assay, competition with immobilised ligand", "setting": "1 µM", "measurement": "remaining binding", "result": "45%"}
{"Compound": "O=C(CSc1nc2nccnc2c(=O)n1CCc1ccccc1)Nc1nccs1", "assay": "enzyme activity, inhibitor", "setting": "10 µM", "measurement": "inhibition", "result": "-3%"}
{"Compound": "Cn1cncc1C1=CN(c2ncnc3[nH]cnc23)CCS1", "assay": "enzyme activity, inhibitor, radiometric", "setting": "2 µM", "measurement": "inhibition", "result": "95.3%"}
{"Compound": "O=C(O)c1ccc2c(c1)nc(NCc1ccccc1)c1ncncc12", "assay": "enzyme activity, inhibitor, radiometric", "setting": "1 µM", "measurement": "remaining activity", "result": "124%"}
{"Compound": "CC/C(=N\\NC(=O)NCc1cccc(O)c1)c1ccc(O)c(C)c1O", "assay": "enzyme activity, inhibitor", "setting": "0.1 µM", "measurement": "inhibition", "result": "-5.1%"}
{"Compound": "O=C(O)c1ccc2c(c1)nc(NCCc1cccc(F)c1)c1ncncc12", "assay": "enzyme activity, inhibitor, radiometric", "setting": "1 µM", "measurement": "remaining activity", "result": "117%"}
{"Compound": "Cc1c(C(=O)O)cc(-c2ccc(C3CCNCC3)cc2)c2ccc(-c3ccc(C(F)(F)F)cc3)cc12", "assay": "cell-free assay, competition with immobilised ligand", "setting": "1 µM", "measurement": "remaining binding", "result": "74%"}
{"Compound": "O=C(O)c1ccc2c(c1)nc(NCCc1cccc(Cl)c1)c1ncncc12", "assay": "enzyme activity, inhibitor, radiometric", "setting": "1 µM", "measurement": "remaining activity", "result": "114%"}
{"Compound": "O=C(NCCCC1CCCCC1)c1ccc(CNC(=O)c2cnn(-c3ccccc3)c2C(F)(F)F)cc1", "assay": "cell-free assay, competition with immobilised ligand", "setting": "0.1 µM", "measurement": "remaining binding", "result": "100%"}
{"Compound": "COc1cc2ncnc(Nc3ccc(Oc4ccccc4)cc3C)c2cc1OC", "assay": "enzyme activity, inhibitor", "setting": "1 µM", "measurement": "inhibition", "result": "0%"}
{"Compound": "Cn1cnc(Br)c1C1=CN(c2ncnc3[nH]cnc23)CCS1", "assay": "enzyme activity, inhibitor, radiometric", "setting": "2 µM", "measurement": "inhibition", "result": "100%"}
{"Compound": "CSc1cccnc1N1CCN(Cc2nc3ccccc3[nH]2)CC1", "assay": "cell-free assay, competition with immobilised ligand", "setting": "1 µM", "measurement": "remaining binding", "result": "91%"}
